Laboratory results taken from ChEMBL document CHEMBL4038305, “Benzoxaborole Antimalarial Agents. Part 5. Lead Optimization of Novel Amide Pyrazinyloxy Benzoxaboroles and Identification of a Preclinical Candidate” (J Med Chem, 2017).

Tests used:
[1] = Cmax in CD1 mouse plasma at 5 mg/kg, po via gavage by HPLC/MS analysis; assay type: ADME, organism-based; set-up: dose 5 mg/kg, route oral
Summary of the method: (§1)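 Female CD-1 mice, male SD rats and beagle dogs received 5 mg/kg either iv or by oral gavage. Vehicle was PEG 300/propylene glycol/water (55/25/20, pH 6). Blood was sampled and drug measured by HPLC-MS/MS.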

[2] = Tmax in CD1 mouse plasma at 5 mg/kg, po via gavage by HPLC/MS analysis; assay type: ADME, organism-based
Summary of the method: (§2)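 Female CD-1 mice, male SD rats or beagle dogs given 5 mg/kg by iv injection or oral gavage. Formulation was PEG300/propylene glycol/water 55/25/20, pH 6. Blood samples analysed by HPLC–MS/MS; parameters include AUC0-inf extrapolated to infinity and terminal half-life.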

[3] = AUC (0 to infinity) in CD1 mouse at 5 mg/kg, po via gavage by HPLC/MS analysis; assay type: ADME, organism-based; set-up: dose 5 mg/kg, time infinity, route oral; conditions: in vivo
[4] = Clearance in CD1 mouse at 5 mg/kg, iv by HPLC/MS analysis; assay type: ADME, organism-based; conditions: in vivo; summary of the method: as §1
[5] = Volume of distribution at steady state in CD1 mouse at 5 mg/kg, iv by HPLC/MS analysis; assay type: ADME, organism-based; conditions: in vivo, read-out: Vdss; summary of the method: as §2
[6] = AUC (0 to infinity) in CD1 mouse at 5 mg/kg, iv by HPLC/MS analysis; assay type: ADME, organism-based; set-up: dose 5 mg/kg, time infinity, route intravenous; conditions: in vivo
[7] = Terminal half life in CD1 mouse at 5 mg/kg, iv by HPLC/MS analysis; assay type: ADME, organism-based; conditions: in vivo, read-out: beta t1/2 (converted); summary of the method: as §2
Plasmodium berghei [8] = experiment: Antimalarial activity against Plasmodium berghei infected in Swiss Webster mouse assessed as mouse survival rate at 100 mg/kg administered once daily via oral gavage for 4 consecutive days beginning 1 hr after infection measured on day 15 post infection relative to control; assay type: functional
Summary of the method: (§3)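 Mice given an intraperitoneal injection of P. berghei-infected erythrocytes taken from a previously infected animal. Oral dosing once daily for 4 consecutive days, starting 1 h after infection. Vehicle: polyethylene glycol 300/propylene glycol/water (weight ratio 55/25/20). Percent survival recorded daily from day 4 to day 20. Chloroquine 30 mg/kg and vehicle-only groups served as controls.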

Plasmodium berghei [9] = experiment: Antimalarial activity against Plasmodium berghei infected in Swiss Webster mouse assessed as mouse survival rate at 100 mg/kg administered once daily via oral gavage for 4 consecutive days beginning 1 hr after infection measured on day 16 post infection relative to control; assay type: functional; summary of the method: as §3
Plasmodium berghei [10] = experiment: Antimalarial activity against Plasmodium berghei infected in Swiss Webster mouse assessed as mouse survival rate at 100 mg/kg administered once daily via oral gavage for 4 consecutive days beginning 1 hr after infection measured on day 17 post infection relative to control; assay type: functional; summary of the method: as §3
Plasmodium berghei [11] = experiment: Antimalarial activity against Plasmodium berghei infected in Swiss Webster mouse assessed as mouse survival rate at 1.1 mg/kg administered once daily via oral gavage for 4 consecutive days beginning 1 hr after infection measured on day 4 post infection relative to control; assay type: functional; summary of the method: as §3
Plasmodium berghei [12] = experiment: Antimalarial activity against Plasmodium berghei infected in Swiss Webster mouse assessed as mouse survival rate at 1.1 mg/kg administered once daily via oral gavage for 4 consecutive days beginning 1 hr after infection measured on day 5 post infection relative to control; assay type: functional; summary of the method: as §3
Plasmodium berghei [13] = experiment: Antimalarial activity against Plasmodium berghei infected in Swiss Webster mouse assessed as mouse survival rate at 1.1 mg/kg administered once daily via oral gavage for 4 consecutive days beginning 1 hr after infection measured on day 6 post infection relative to control; assay type: functional; summary of the method: as §3
Plasmodium berghei [14] = experiment: Antimalarial activity against Plasmodium berghei infected in Swiss Webster mouse assessed as mouse survival rate at 100 mg/kg administered once daily via oral gavage for 4 consecutive days beginning 1 hr after infection measured from day 16 to day 19 post infection relative to control; assay type: functional; summary of the method: as §3
Plasmodium berghei [15] = experiment: Antimalarial activity against Plasmodium berghei infected in Swiss Webster mouse assessed as mouse survival rate at 100 mg/kg administered once daily via oral gavage for 4 consecutive days beginning 1 hr after infection measured on day 20 post infection relative to control; assay type: functional; summary of the method: as §3
Plasmodium berghei [16] = experiment: Antimalarial activity against Plasmodium berghei infected in Swiss Webster mouse assessed as mouse survival rate at 200 mg/kg administered once daily via oral gavage for 4 consecutive days beginning 1 hr after infection measured on day 4 post infection relative to control; assay type: functional
Summary of the method: (§4)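 P. berghei-infected erythrocytes taken from a previously infected mouse were injected intraperitoneally. Oral dosing, once daily for 4 consecutive days, began 1 h after infection, in polyethylene glycol 300/propylene glycol/water (55/25/20 by weight). Chloroquine at 30 mg/kg was the positive control, with a vehicle-only group. Percent survival was recorded daily from day 4 to day 20.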

Plasmodium berghei [17] = experiment: Antimalarial activity against Plasmodium berghei infected in Swiss Webster mouse assessed as mouse survival rate at 200 mg/kg administered once daily via oral gavage for 4 consecutive days beginning 1 hr after infection measured on day 5 post infection relative to control; assay type: functional; summary of the method: as §4
Plasmodium berghei [18] = experiment: Antimalarial activity against Plasmodium berghei infected in Swiss Webster mouse assessed as mouse survival rate at 200 mg/kg administered once daily via oral gavage for 4 consecutive days beginning 1 hr after infection measured on day 7 post infection relative to control; assay type: functional; summary of the method: as §4
Plasmodium berghei [19] = experiment: Antimalarial activity against Plasmodium berghei infected in Swiss Webster mouse assessed as mouse survival rate at 200 mg/kg administered once daily via oral gavage for 4 consecutive days beginning 1 hr after infection measured on day 8 post infection relative to control; assay type: functional; summary of the method: as §4
Plasmodium berghei [20] = experiment: Antimalarial activity against Plasmodium berghei infected in Swiss Webster mouse assessed as mouse survival rate at 200 mg/kg administered once daily via oral gavage for 4 consecutive days beginning 1 hr after infection measured on day 9 post infection relative to control; assay type: functional; summary of the method: as §4
Plasmodium berghei [21] = experiment: Antimalarial activity against Plasmodium berghei infected in Swiss Webster mouse assessed as mouse survival rate at 200 mg/kg administered once daily via oral gavage for 4 consecutive days beginning 1 hr after infection measured on day 10 post infection relative to control; assay type: functional; summary of the method: as §4
Plasmodium berghei [22] = experiment: Antimalarial activity against Plasmodium berghei infected in Swiss Webster mouse assessed as mouse survival rate at 200 mg/kg administered once daily via oral gavage for 4 consecutive days beginning 1 hr after infection measured on day 11 post infection relative to control; assay type: functional; summary of the method: as §4
Plasmodium berghei [23] = experiment: Antimalarial activity against Plasmodium berghei infected in Swiss Webster mouse assessed as mouse survival rate at 200 mg/kg administered once daily via oral gavage for 4 consecutive days beginning 1 hr after infection measured on day 12 post infection relative to control; assay type: functional; summary of the method: as §4
Plasmodium berghei [24] = experiment: Antimalarial activity against Plasmodium berghei infected in Swiss Webster mouse assessed as mouse survival rate at 200 mg/kg administered once daily via oral gavage for 4 consecutive days beginning 1 hr after infection measured on day 13 post infection relative to control; assay type: functional; summary of the method: as §4
Plasmodium berghei [25] = experiment: Antimalarial activity against Plasmodium berghei infected in Swiss Webster mouse assessed as mouse survival rate at 200 mg/kg administered once daily via oral gavage for 4 consecutive days beginning 1 hr after infection measured on day 14 post infection relative to control; assay type: functional; summary of the method: as §4
Plasmodium berghei [26] = experiment: Antimalarial activity against Plasmodium berghei infected in Swiss Webster mouse assessed as mouse survival rate at 200 mg/kg administered once daily via oral gavage for 4 consecutive days beginning 1 hr after infection measured on day 15 post infection relative to control; assay type: functional; summary of the method: as §4
Plasmodium berghei [27] = experiment: Antimalarial activity against Plasmodium berghei infected in Swiss Webster mouse assessed as mouse survival rate at 200 mg/kg administered once daily via oral gavage for 4 consecutive days beginning 1 hr after infection measured on day 20 post infection relative to control; assay type: functional; summary of the method: as §4
Plasmodium berghei [28] = experiment: Antimalarial activity against Plasmodium berghei infected in Swiss Webster mouse assessed as mouse survival rate at 200 mg/kg administered once daily via oral gavage for 4 consecutive days beginning 1 hr after infection measured from day 16 to day 19 post infection relative to control; assay type: functional; summary of the method: as §4

SMILES | Cmax [1] [ng/mL] | Tmax [2] [h] | AUC(0-inf) [3] [ng·h/mL] | clearance [4] [mL/min/kg] | Vd [5] [L/kg] | AUC(0-inf) [6] [ng·h/mL] | half-life [7] [h] | survival at 100 mg/kg (Plasmodium berghei [8]) [%] | survival at 200 mg/kg (Plasmodium berghei [16]) [%] | survival at 200 mg/kg (Plasmodium berghei [17]) [%] | survival at 200 mg/kg (Plasmodium berghei [18]) [%] | survival at 200 mg/kg (Plasmodium berghei [19]) [%] | survival at 200 mg/kg (Plasmodium berghei [20]) [%] | survival at 200 mg/kg (Plasmodium berghei [21]) [%] | survival at 200 mg/kg (Plasmodium berghei [22]) [%] | survival at 200 mg/kg (Plasmodium berghei [23]) [%] | survival at 200 mg/kg (Plasmodium berghei [24]) [%] | survival at 200 mg/kg (Plasmodium berghei [25]) [%] | survival at 200 mg/kg (Plasmodium berghei [26]) [%] | survival at 200 mg/kg (Plasmodium berghei [27]) [%] | further results
Cc1c(Oc2cnc(C(=O)NC(C)CO)cn2)ccc2c1B(O)OC2 (stereo unspecified) | 3800 | 1 | 33000 | 2.13 | 0.603 | 39000 | 3.1 |  |  |  |  |  |  |  |  |  |  |  |  |  | 
Cc1c(Oc2cnc(C(=O)N[C@@H](CO)CC(F)(F)F)cn2)ccc2c1B(O)OC2 | 2100 | 1 | 13400 | 3.97 | 0.741 | 21000 | 3 |  |  |  |  |  |  |  |  |  |  |  |  |  | 
Cc1c(Oc2cnc(C(=O)N3CC(C)(O)C3)cn2)ccc2c1B(O)OC2 | 3900 | 0.5 | 20700 | 4.07 | 0.888 | 20500 | 7.1 | 60 |  |  |  |  |  |  |  |  |  |  |  |  | survival at 100 mg/kg (Plasmodium berghei [9]): 60%; survival at 100 mg/kg (Plasmodium berghei [10]): 0%
Cc1c(Oc2cnc(C(=O)N3CC(O)(C(F)(F)F)C3)cn2)ccc2c1B(O)OC2 |  |  |  |  |  |  |  | 100 |  |  |  |  |  |  |  |  |  |  |  |  | survival at 1.1 mg/kg (Plasmodium berghei [11]): 100%; survival at 1.1 mg/kg (Plasmodium berghei [12]): 100%; survival at 1.1 mg/kg (Plasmodium berghei [13]): 100%; survival at 100 mg/kg (Plasmodium berghei [14]): 100%; survival at 100 mg/kg (Plasmodium berghei [15]): 100%
Cc1c(Oc2cnc(C(=O)NCCO)cn2)ccc2c1B(O)OC2 | 4300 | 1 | 29600 | 2.65 | 0.636 | 31400 | 3 |  | 100 | 100 | 100 | 80 | 80 | 0 |  |  |  |  |  |  | 
CCCC1(O)CN(C(=O)c2cnc(Oc3ccc4c(c3C)B(O)OC4)cn2)C1 |  |  |  |  |  |  |  | 80 | 100 | 100 | 100 | 100 | 100 | 100 | 100 | 100 | 100 | 100 | 100 | 0 | survival at 100 mg/kg (Plasmodium berghei [14]): 20%; survival at 100 mg/kg (Plasmodium berghei [15]): 0%
CCC[C@H](CO)NC(=O)c1cnc(Oc2ccc3c(c2C)B(O)OC3)cn1 | 4000 | 0.5 | 21600 | 4.05 | 0.874 | 20500 | 4.2 |  | 100 | 100 | 100 | 100 | 100 | 100 | 100 | 100 | 100 | 100 | 100 | 100 | survival at 200 mg/kg (Plasmodium berghei [28]): 100%
CCC1(O)CN(C(=O)c2cnc(Oc3ccc4c(c3C)B(O)OC4)cn2)C1 |  |  |  |  |  |  |  |  | 100 | 100 | 100 | 100 | 100 | 100 | 100 | 100 | 100 | 100 | 100 | 80 | survival at 200 mg/kg (Plasmodium berghei [28]): 80%
Cc1c(Oc2cnc(C(=O)N3CC(O)(C(C)C)C3)cn2)ccc2c1B(O)OC2 |  |  |  |  |  |  |  | 100 | 100 | 100 | 100 | 100 | 100 | 100 | 100 | 100 | 100 | 100 | 100 | 100 | survival at 1.1 mg/kg (Plasmodium berghei [11]): 100%; survival at 1.1 mg/kg (Plasmodium berghei [12]): 100%; survival at 1.1 mg/kg (Plasmodium berghei [13]): 100%; survival at 200 mg/kg (Plasmodium berghei [28]): 100%; survival at 100 mg/kg (Plasmodium berghei [9]): 100%; survival at 100 mg/kg (Plasmodium berghei [10]): 100%; survival at 100 mg/kg (Plasmodium berghei [15]): 80%
